Compound activity: PubChem, several laboratories
Most compounds without a hit are left out; they make up all but 2.8% or so of the library.
EP2 mod – modulates human prostaglandin E2 receptor EP2 signaling; P43116; EP2-expressing cells, cAMP HTRF FRET, PGE2 co-stimulation; induction, % at 25 µM; AID 940; 260,000 compounds, 0.83% hits;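 active means compounds whose cAMP rise, as percent of the full-agonist control response, exceeds 60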;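 further: rat C6 glioma line stably carrying human EP2 under a CMV promoter; the protocol text gives 20 µM as final concentration; 100% = response of wells given 1 µM PGE2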
EP2 antag – inhibitors of human EP2 prostaglandin E2 receptor; P43116; C6 glioma cells expressing human EP2, cAMP TR-FRET; cells stimulated with saturating PGE2; inhibition, % at 25 µM; 260,000 compounds, 0.52% hits; AID 1422;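 active means percent inhibition above 40 after rounding to a whole number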;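 further: rat C6 glioma host cells with rolipram phosphodiesterase inhibitor present; the protocol text gives 20 µM as final concentration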
NPY-Y2 antag – NPY-Y2 (human) receptor antagonism. P49146. NPY-Y2 expressing cells, antagonist mode. inhibition, % at 2.7 µM. 140,000 compounds, 0.99% hits. AID 793; in the data active means inhibition above about 17%;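 further: 0% = vehicle with agonist challenge and 100% = reference antagonist with challenge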
Target sequence (P49146 whole entry, looked up): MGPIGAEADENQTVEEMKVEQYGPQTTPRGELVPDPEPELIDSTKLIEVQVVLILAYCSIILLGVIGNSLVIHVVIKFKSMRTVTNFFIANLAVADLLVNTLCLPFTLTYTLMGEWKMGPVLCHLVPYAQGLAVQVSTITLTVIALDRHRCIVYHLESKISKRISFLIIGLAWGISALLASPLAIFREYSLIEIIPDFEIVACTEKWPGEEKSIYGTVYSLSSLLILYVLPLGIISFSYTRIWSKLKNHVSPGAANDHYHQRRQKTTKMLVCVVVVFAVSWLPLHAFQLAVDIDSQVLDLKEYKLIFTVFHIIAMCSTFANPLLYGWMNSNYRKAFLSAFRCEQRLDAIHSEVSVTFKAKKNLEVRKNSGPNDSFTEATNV
NPY Y1 blocker – NPY-Y1 (human) receptor antagonism; 200,000 compounds, 1% hits; HEK293-CNG Y1 cells, membrane potential fluorescence; NPY at EC95, then isoproterenol; inhibition, % at 3.6 µM; P25929;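 active means inhibition above the campaign mean inhibition of all tested compounds plus 3 SD, cut at about 20% in these data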;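 further: 0% = DMSO wells given NPY plus isoproterenol and 100% = isoproterenol alone without NPY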
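Benchmarks – high control isoproterenol alone, low control NPY with isoproterenol · Material – HEK293 Y1/CNG channel cell line · Times – dye 3 h, compound 60 min room temperature, stimulation 45 min · Probe or stimulus – NPY (25 nM), isoproterenol (1 µM), Ro 20-1724 (25 µM) · Evaluation – % inhibition of NPY effect · Signal – fluorescence, membrane potential probe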
NPY2 pot ag – potentiators or agonists of human neuropeptide Y receptor Y2; P49146; cells expressing NPY-Y2, potentiator/agonist read-out; activation, % at 3.6 µM; 220,000 compounds, 0.45% hits; in the data active means activation above about 27%;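 further: cells stimulated with NPY near EC25 plus isoproterenol at EC100; 0% = vehicle plus submaximal agonist and 100% = vehicle plus saturating agonist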
NPY-Y1 PAM-ag – human NPY-Y1 potentiation or agonism, primary screen; P25929; NPY-Y1 expressing cells, potentiator/agonist activation; activation, % at 3.6 µM; 220,000 compounds, 0.37% hits; AID 1304; in the data active means activation above about 33%, passing the limit was not always enough;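 further: cells stimulated with NPY at EC10 then isoproterenol at EC100; 0% = low agonist plus stimulus and 100% = saturating agonist plus stimulus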
Starred values were filed as active, the others as inactive; . = no result given; ! = not confirmed by another sample.

SMILES	EP2 mod	EP2 antag	NPY-Y2 antag	NPY Y1 blocker	NPY2 pot ag	NPY-Y1 PAM-ag
Cc1nn(CC(=O)N(C)CCCc2ccco2)c(=O)c2cc3occc3n12	-21	.	.	.	.	.
COc1ccc2c(c1OC)C(=O)O[C@H]2[C@H]1c2c(cc3c(c2OC)OCO3)CCN1C	68*	10	.	.	.	.
COc1ccc(OC)c(NC(=O)Cn2cc(C(=O)C(C)(C)C)c3ccccc32)c1	9	11	.	.	.	.
CCN(CC)C(=O)c1sc2c(c1C)c(=O)n(-c1ccc(OC)cc1OC)c(=O)n2CC(=O)c1ccccc1	0	2	.	0	-8	-16
O=C(c1ccc2c(c1)OCO2)N(CC1CCCO1)C1(C(=O)NC2CCCCC2)CCCCC1 (centres undefined)	23	7	29*	22*	-7	-10
Cc1ccc(CN2C(=O)C(C)(C)Oc3ccc(C(=O)NC(C)(C)C)cc32)cc1	-16	7	.	.	.	.
COc1ccc(S(=O)(=O)N2CCC(NC(=O)c3ccc(F)cc3)CC2)cc1	-10	7	.	.	.	.
N#CCSc1nnc(COc2cccc3ccccc23)n1-c1cccc(Cl)c1	72*!	3	2	1	-7	6
Cc1cccc(N2CCN(Cc3nc(-c4ccccc4Cl)oc3C)CC2)n1	-7	4	.	20*	-39	-18
O=S(=O)(O)c1ccc2cc(N=Nc3cc(S(=O)(=O)O)c4cccnc4c3O)ccc2c1	16	52*	.	.	.	.
COc1ccc(S(=O)(=O)N2Cc3ccccc3CC2C(=O)N2CCCCC2)cc1OC (centres undefined)	-28	7	.	.	.	.
Fc1ccc(C2CCN(Cc3cccnc3)CC2)cc1	-14	6	.	.	.	.
COc1cccc(CN(Cc2ccco2)C(c2ccc(F)cc2)c2nnnn2C(C)(C)C)c1 (centres undefined)	1	14	22*	31*	1	7
CC(C)(C)N1C(=O)Cc2c1nc(N)c1c(N)nc(N3CCCCC3CO)c(C#N)c21 (centres undefined)	-29	44*	-2	5	-4	-7
Cc1ccccc1COC(=O)c1nn(-c2ccccc2)nc1N	-47	3	.	19	-26	-32
COCCCNC(=O)c1c(NC(=O)c2ccccc2)sc2c1CCCC2	65*	11	.	.	.	.
CC(=O)NC1(c2ccccc2F)CCN(Cc2cccc(Oc3ncccn3)c2)CC1	-28	4	.	.	.	.
O=C(NCc1ccco1)c1ccc(-c2ccccc2Cl)o1	-60	60*!	.	8	-13	6
Cc1ccc2oc(=O)c3cc(C(=O)NCc4ccco4)sc3c2c1	-12	6	45*	22*	1	4
O=C(Nc1ccc(Nc2ccc3c(c2)C(=O)c2ccccc2C3=O)c2c1C(=O)c1ccccc1C2=O)c1ccccc1	-15	44*	.	.	.	.
CC(C)c1ccc(/C=C/C(=O)NCCCc2ccccc2)cc1	-69	0	30*	25*	-28	-14
Cc1cc(-c2[nH]nc3c2C(c2ccsc2)C(C#N)=C(N)O3)c(C)s1 (centres undefined)	-8	14	149*	154*	-7	-61
CCOC(=O)c1c(C)nc2c(c1-c1ccccc1)C(=O)c1ccccc1-2	61*	6	5	8	-21	-40
O=C(Nc1nnc(-c2ccccc2)o1)c1nc2ccccc2s1	-14	45*	.	.	.	.
Nc1ccc2nc(-c3cccs3)[nH]c2c1	4	93*	2	0	-2	-31
SMILES	EP2 mod	EP2 antag	NPY-Y2 antag	NPY Y1 blocker	NPY2 pot ag	NPY-Y1 PAM-ag
CCn1c2c(c(=N)c3c1CCC3)CCCC2	2	3	.	.	-18	16
O=[N+]([O-])c1ccc2ncccc2c1CCc1c([N+](=O)[O-])ccc2ncccc12	4	53*	.	.	.	.
CN1C(=O)c2cccc3c(S(=O)(=O)NCC(=O)O)ccc1c23	-24	9	.	.	.	.
CCOc1cc(/C=N/NC(N)=S)cc(Br)c1OCc1ccccc1C	63*	8	6	3	-7	-41
O=C1CC2(CCN(C(=O)N3CCOCC3)CC2)Oc2ccc(F)cc21	-43	5	.	.	.	.
Cc1ccccc1-n1c(=S)[nH]c2sc3c(c2c1=O)CC(C)(C)OC3	52	19	.	.	.	.
COc1ccc(-c2cc3ccccc3[nH]2)cc1	-30	16	.	.	18	24
Cc1ccccc1C(=O)N(Cc1nc2sc3c(c2c(=O)[nH]1)CCCC3)Cc1cccs1	31	5	.	.	.	.
Cc1nc2ccccc2nc1OCc1ccccc1	23	11	5	3	0	0
CCOC(=O)c1nn(-c2ccc(OC)cc2)c(=O)c(C#N)c1C	-33	74*	.	.	.	.
COc1cccc(-c2noc(C3CCCN(S(=O)(=O)c4ccc(NC(C)=O)cc4)C3)n2)c1 (centres undefined)	-54	12	.	.	.	.
Cc1ccc(C#CC[N+]2(CC#Cc3ccc(C)cc3)CCCCC2)cc1	-27	2	20*	27*	-4	-31
Cc1noc(C)c1CCC(=O)Nc1ccc(-c2cn3c(C)c(C)nnc3n2)cc1	-71	4	.	.	.	.
CCOC(=O)c1c(-c2ccc(OCC)cc2)csc1NC(C)=O	64*	8	.	.	.	.
CCCC(c1nnnn1C(C)(C)C)N(Cc1ccccc1)Cc1cc2ccc(OC)cc2[nH]c1=O (centres undefined)	22	6	.	.	.	.
Cc1ccc(-n2c(SCC(N)=O)nnc2-c2ccncc2)cc1	8	12	.	.	.	.
O=S(=O)(c1ccc(-n2cnnn2)cc1)N(C1CCCCC1)C1CCCCC1	64*	5	1	1	7	-12
Cc1csc(N/N=C/c2ccc(O)c([N+](=O)[O-])c2)n1	8	3	1	2	6	7
COc1ccc(Cn2c(SCc3ccccc3C)nc3cc(OC)c(OC)cc3c2=N)cc1	-4	6	44*	48*	28	-17
Cn1c(C(O)C(O)c2ccccc2)nc2ccccc21 (centres undefined)	12	21	.	-5	6	9
COc1ccccc1CNC(=O)C1CCN(Cc2nc(-c3cccc(Cl)c3)oc2C)CC1	-23	8	2	7	5	-6
COC(=O)CSc1nc2ccc(NC(C)=O)cc2s1	-8	12	2	-8	62*	68*
Cc1ccc2sc(NC(=O)CSc3nc4c(C)cccc4cc3C#N)nc2c1	13	6	.	.	.	.
COc1ccc(CN(Cc2cnn(C)c2C)C2CC(C)(C)NC(C)(C)C2)cc1	-1	7	.	.	.	.
